From PubChem
Most compounds without a hit are left out; they make up all but 5.8% or so of the library.
T cruzi growth-1: inhibitors of T. cruzi proliferation | inhibition, % at 8.34 µM | T. cruzi beta-gal in NIH3T3, GalScreen luminescence, 90 h | hit rate 5.9% among 77,000;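 active means mean inhibition above about 93%, with at least 55% of replicates each passing it, limit read from the data, passing the limit was not always enough; inconclusive means only one of those two conditions holds; inactive means neither condition holds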
Pf Dd2 inh: P. falciparum Dd2 growth inhibition; SYBR Green, 72 h; active compounds read low; activity change, % at 10 µM; hit rate 2.3% among 94,000; in the data active means activity change below about -80%; inconclusive means no clear call, values can overlap the other calls
GASC1 inh: blocks human GASC-1 (KDM4C) demethylase activity. GST-KDM4C 2-372, H3K9me3 peptide, LANCE TR-FRET. inhibition, % at 12.5 µM. hit rate 0.15% among 96,000;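 active means mean replicate inhibition above about 25%, with at least 55% of replicates also reaching it, limit read from the data, passing the limit was not always enough; inconclusive means only one of those two conditions met; inactive means neither condition met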
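System: N-terminal GST-fused human GASC-1 (KDM4C) fragment, residues 2-372 / Amount: 10 nM GST-KDM4C in enzyme reaction / Also added: H3K9me3 peptide with Fe(II)/2OG / Times: 30 min demethylation and 1 h detection at room temperature / Signal: LANCE TR-FRET / Read-out basis: Fall in 671/618 emission ratio as inhibition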
IDH1 mut inh: IDH1 R132H (human) inhibition; O75874; IDH1 R132H reductase, diaphorase/resazurin fluorescence, 60 min; inhibition, % at 10 µM; hit rate 0.18% among 70,000; in the data active means inhibition above about 34%; inconclusive means no clear call, values can overlap the other calls; inactive means below about 11%;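 further: 0% = DMSO and 100% = no enzyme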
Target sequence (O75874 whole entry R132H): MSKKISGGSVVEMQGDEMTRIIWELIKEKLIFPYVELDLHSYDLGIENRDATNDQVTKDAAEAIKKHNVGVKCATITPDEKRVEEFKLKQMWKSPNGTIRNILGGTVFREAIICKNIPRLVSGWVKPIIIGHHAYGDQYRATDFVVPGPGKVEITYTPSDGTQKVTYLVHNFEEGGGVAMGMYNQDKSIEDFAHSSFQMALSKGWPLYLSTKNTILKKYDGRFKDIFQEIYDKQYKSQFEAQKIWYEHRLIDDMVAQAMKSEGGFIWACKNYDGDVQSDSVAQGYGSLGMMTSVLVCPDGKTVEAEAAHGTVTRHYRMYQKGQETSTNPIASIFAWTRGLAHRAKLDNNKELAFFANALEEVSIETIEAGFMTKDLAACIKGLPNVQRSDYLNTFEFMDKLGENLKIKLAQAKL
T cruzi growth-2: inhibitors of T. cruzi proliferation; shares compounds with T cruzi growth-1; T. cruzi beta-gal in NIH3T3, GalScreen luminescence, 90 h; inhibition, % at 8.35 µM; hit rate 72% among 5,600;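 active means mean replicate inhibition above about 95% and at least 55% of replicates individually reaching it, limit read from the data; inconclusive means only one of the two criteria is met; inactive means neither criterion is met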
T cruzi growth-3: blocks T. cruzi growth in NIH3T3 host cells; shares compounds with T cruzi growth-1; inhibition, % at 2.09 µM; hit rate 21% among 5,600; T. cruzi beta-gal in NIH3T3, GalScreen luminescence, 90 h; AID 651740;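 active means mean inhibition above about 95%, with at least 55% of replicates also reaching it, limit read from the data; inconclusive means meets just one of the two conditions; inactive means meets neither condition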;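 further: plate controls were neutral control median for no effect and positive control median for full effect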
3T3 cytotox: NIH/3T3 (mouse) viability loss. shares compounds with T cruzi growth-1. NIH/3T3 viability, CellTiter-Glo ATP luminescence, 90 h. cytotoxicity (signal decrease), % at 8.35 µM. hit rate 14% among 5,600;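 active means mean signal decrease across replicates above about 35% based on untreated-well scatter, with enough replicates individually passing, limit read from the data; inconclusive means no rule stated though some were filed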;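 further: 0% = median of neutral control wells and 100% = median of positive control wells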
3T3 cytotox 2: NIH/3T3 (mouse) viability loss; shares compounds with T cruzi growth-1; NIH/3T3 viability, CellTiter-Glo ATP luminescence, 90 h; inhibition, % at 24.9 µM; hit rate 56% among 5,600;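 active means mean loss of cell viability signal at or above a set limit, and enough replicates individually reaching it; inconclusive means meets only the mean limit or only the replicate share; inactive means meets neither condition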;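 further: 0% = median of neutral control wells and 100% = median of positive control wells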
Numbers without * were called inactive; ? = inconclusive; · = no result shown.

SMILES	T cruzi growth-1	Pf Dd2 inh	GASC1 inh	IDH1 mut inh	T cruzi growth-2	T cruzi growth-3	3T3 cytotox	3T3 cytotox 2
Cc1noc(C)c1NC(=O)N(C)C[C@@H]1Oc2c(cccc2N(C)C)C(=O)N([C@@H](C)CO)C[C@H]1C	3	9	1	-1	·	·	·	·
C[C@H]1CN([C@@H](C)CO)C(=O)c2cccc(NC(=O)c3cnccn3)c2O[C@@H]1CN(C)S(=O)(=O)c1ccc(Cl)cc1	-73	3	0	3	·	·	·	·
CN(C)C(=O)c1cccc(-c2ccc3c(c2)[C@@H]2[C@@H](CCN2C(=O)c2cnccn2)[C@H](CO)N3)c1	105*	-10	0	·	97*	62	-22	-14
COCC(=O)N1[C@H](C#N)[C@H](c2ccc(C#Cc3ccccc3F)cc2)[C@H]1CO	106*	-36	0	·	99*	20	-17	?
O=C(C1CCC1)N1CCCCN2[C@H](CO)[C@@H](c3ccc(C#CC4(O)CCCC4)cc3)[C@@H]2C1	58	14	1	·	·	·	·	·
CCCN1C[C@@H](C)[C@H](OC)CN(C)C(=O)c2cc(NS(=O)(=O)c3ccccc3)ccc2OC[C@H]1C	91*	-66	1	0	98*	41	2	-5
O=C(C[C@@H]1C[C@H]2c3cc(NC(=O)Nc4ccccc4F)ccc3O[C@H]2[C@H](CO)O1)NCc1ccc(Oc2ccccc2)cc1	106*	-19	0	0	92	52	22	78*
COCC#Cc1ccc2c(c1)O[C@H](CN(C)S(=O)(=O)c1ccc(F)cc1)[C@@H](C)CN([C@H](C)CO)S2(=O)=O	75	-30	1	-6	·	·	·	·
C[C@@H]1CN([C@@H](C)CO)C(=O)Cc2cc(NC(=O)C3CC3)ccc2O[C@H]1CN(C)C(=O)Nc1ccc(F)cc1	7	-7	0	0	·	·	·	·
C/C=C/c1cnc2c(c1)C(=O)N([C@H](C)CO)C[C@H](C)[C@@H](CN(C)C(=O)C1CCOCC1)O2	13	32	0	-2	·	·	·	·
CCCNC(=O)[C@H]1[C@H](CO)[C@H]2Cn3c(ccc(-c4ccccc4)c3=O)[C@@H]1N2C(=O)CC1CC1	106*	-14	0	·	82	3	3	-8
COc1ccc(NC(=O)Nc2ccc3c(c2)CC(=O)N([C@@H](C)CO)C[C@@H](C)[C@@H](CN(C)C(=O)Nc2ccc(OC)cc2)O3)cc1	12	9	2	·	·	·	·	·
CCCC(=O)Nc1ccc2c(c1)C(=O)N(C)C[C@H](OC)[C@H](C)CN(Cc1ccc(-c3ccccn3)cc1)[C@@H](C)CO2	·	-30	1	0	·	·	·	·
O=C(Nc1ccc(Cl)cc1C(=O)NCCO)c1ccc(Cl)cc1Cl	·	·	·	1	·	·	·	·
COc1ccc(S(=O)(=O)Nc2ccc3c(c2)C(=O)N([C@H](C)CO)C[C@H](C)[C@H](CN(C)S(=O)(=O)c2cccs2)OCCCC[C@H](C)O3)cc1	?	-24	1	·	106*	81	30	16
COc1ccccc1-c1ccc2n(c1=O)C[C@H]1[C@H](CO)[C@@H](C(=O)Nc3nccs3)N(CC3CC3)[C@@H]21	?	-1	3	·	-1	-28	3	11
COc1ccc(C#Cc2ccc([C@@H]3[C@H]4CN(S(=O)(=O)c5ccccc5)CCCCN4[C@H]3CO)cc2)cc1	46	-59	0	·	·	·	·	·
O=C(C1CCC1)N1CCCCN2[C@@H](CO)[C@H](c3ccc(C#CC4CCCC4)cc3)[C@@H]2C1	98*	-26	·	·	104*	92	40*	105*
C[C@H]1CN([C@@H](C)CO)C(=O)c2c(c3ccccc3n2C)-c2ccccc2CO[C@@H]1CN(C)S(=O)(=O)c1cccc(F)c1	102*	-88*	7	·	108*	86	-22	27*
C[C@@H]1CN([C@H](C)CO)C(=O)c2cc(NC(=O)Nc3cccc4ccccc34)ccc2O[C@@H]1CN(C)Cc1ccc(Oc2ccccc2)cc1	117*	-4	2	0	101*	48	41*	?
C[C@@H]1CCCCO[C@H](CN(C)S(=O)(=O)c2ccc(Cl)cc2)[C@@H](C)CN([C@@H](C)CO)C(=O)c2cc(NC(=O)NC3CCCCC3)ccc2O1	101*	·	0	·	105*	84	17	33*
COCCOC(=O)N1C(=O)[C@@]2(c3cc(C#CCC(C(=O)OC)C(=O)OC)ccc31)[C@H](C(=O)N1CCN(c3ncccn3)CC1)[C@H]1C(=O)O[C@H](c3ccccc3)[C@H](c3ccccc3)N1[C@@H]2c1ccccc1OCCO	·	·	·	0	·	·	·	·
COc1cccc(S(=O)(=O)N2CC[C@@H]3[C@H]2c2cc(C#Cc4cccnc4)ccc2N[C@@H]3CO)c1	?	-11	-1	·	107*	86	14	43*
C[C@H]1CN([C@@H](C)CO)S(=O)(=O)c2ccc(C#Cc3ccc(F)cc3)cc2O[C@H]1CN(C)S(C)(=O)=O	118*	-36	1	-2	105*	59	20	2
CN1C(=O)c2cc(NC(=O)c3cccc(Cl)c3)ccc2OC[C@H]2O[C@H](CC(=O)NC3CCCCC3)CC[C@H]21	82	-23	1	·	·	·	·	·
SMILES	T cruzi growth-1	Pf Dd2 inh	GASC1 inh	IDH1 mut inh	T cruzi growth-2	T cruzi growth-3	3T3 cytotox	3T3 cytotox 2
CS(=O)(=O)Nc1ccc2c(c1)[C@@H]1C[C@@H](CC(=O)NCc3ccncc3)O[C@H](CO)[C@@H]1O2	117*	-14	0	-1	-7	-18	8	4
C[C@H]1CN([C@@H](C)CO)C(=O)c2c(c3ccccc3n2C)-c2ccccc2CO[C@@H]1CN(C)S(=O)(=O)c1ccsc1	114*	-80*	-4	·	107*	57	1	9
C[C@H](CO)N1C[C@H](C)[C@H](CN(C)C(=O)C2CC2)Oc2cc(-c3ccccc3F)ccc2S1(=O)=O	109*	-58	-1	-1	70	16	15	64*
O=S(=O)(c1ccccc1F)N1CCCCN2[C@H](CO)[C@H](c3ccc(-c4cccnc4)cc3)[C@H]2C1	?	-3	0	·	91	12	8	?
COc1cccc(C#Cc2ccc3c(c2)O[C@@H](CN(C)S(=O)(=O)c2ccccc2F)[C@@H](C)CN([C@H](C)CO)S3(=O)=O)c1	101*	-41	1	1	106*	61	19	?
C[C@@H]1CCCCO[C@@H](CN(C)C(=O)Nc2cccc3ccccc23)[C@H](C)CN([C@H](C)CO)C(=O)c2cc(NC(=O)Cc3ccccc3)ccc2O1	98*	-87*	-3	1	102*	109*	-28	1
COc1ccc(NC(=O)Nc2ccc3c(c2)C(=O)N([C@H](C)CO)C[C@H](C)[C@@H](CN(C)Cc2ccc(Cl)c(Cl)c2)OCCCC[C@H](C)O3)cc1	123*	-18	0	·	?	116*	14	8
COc1ccc(Br)c(/C=N/NC(=O)c2cccc(C(=O)NO)c2)c1	·	·	·	0	·	·	·	·
CN(C)CC#Cc1cccc(-c2nc(C(=O)NCCCN3CCOCC3)cc3c2[C@H](CCO)N(S(=O)C(C)(C)C)C3)c1 (stereo not given in full)	105*	·	·	·	85	63	-18	-5
